The source of these data is ChEMBL document CHEMBL1136794, “l-2',3'-Didehydro-2',3'-dideoxy-3'-fluoronucleosides: synthesis, anti-HIV activity, chemical and enzymatic stability, and mechanism of resistance” (J Med Chem, 2003).

Each structure is given as a SMILES string.

The test system of one series is Vero. Put plainly: Cytotoxicity determined in (african green monkey kidney) Vero cells, expressed as IC50. To be noted: Chlorocebus sabaeus. In kind it is functional, cell-based. The method, boiled down: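 Vero cells were seeded in log phase at 5 × 10³ cells/well with 10-fold serial drug dilutions and incubated 3 days at 37 °C in 5% CO2. Viability was read by MTT: overnight dye incubation, 5 h solubilization, absorbance at 570 nm.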

A short description of series [1]: Cytotoxicity determined in uninfected PHA-stimulated human PBM cells (PBMCs), expressed as IC50. It is filed as functional, cell-based. To be noted: PBMC. The method, boiled down:
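Uninfected PHA-stimulated PBM cells from seronegative donors, isolated by single-step Ficoll-Hypaque, were seeded at 5 × 10⁴ cells/well with 10-fold serial drug dilutions. After 5 days at 37 °C in 5% CO2, MTT dye was added overnight, formazan solubilized 5 h, and absorbance read at 570 nm.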

Another series has as its system CCRF-CEM. Put plainly: Cytotoxicity determined in (T-lymphoblastoid cell line) CEM cells, expressed as IC50. It is filed as functional, cell-based. The settings on record: Homo sapiens. The method, boiled down:
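CEM T-lymphoblastoid cells were seeded in log phase at 2.5 × 10³ cells/well with 10-fold serial drug dilutions and incubated 4 days at 37 °C in 5% CO2. Viability was read as MTT reduction: dye added overnight, formazan solubilized 5 h, absorbance at 570 nm.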

A short description of series [2]: Activity against Lamivudine-resistant virus (HIV-1M184V) in human PBM cells, expressed as EC90. In kind it is functional. The settings on record: PBMC. The method, boiled down:
(§1)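 PHA-stimulated (2-3 days) human PBM cells from seronegative donors, bulk-infected 1 h with molecular clones HIV-1 xxBru or M184V (100 TCID50/1 × 10⁷ cells in flask, or 200 TCID50/6 × 10⁵ cells/well in 24-well plate), then added to 10-fold serial compound dilutions. RPMI-1640 with IL-2 and DEAE-dextran; 5 days, 37 °C, 5% CO₂. Supernatant RT activity read out; EC50/EC90 by median effect method.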

A short description of series [3]: Activity against wild-type virus (HIV-1XXBRU) in human PBM cells, expressed as EC50.
The nature of series [4]: Fold increase ratio of HIV-1M184V to HIV-1XXBRU. In kind it is functional. In outline:
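PHA-stimulated PBM cells were infected for 1 h with the molecular clones HIV-1 xxBru (wild type) or HIV-1 M184Vpitt, then cultured 5 days with 10-fold serial dilutions. EC50 came from supernatant RT activity by the median effect method, and the ratio was taken as mutant EC50 over wild-type EC50.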

The nature of series [5]: Activity against Lamivudine-resistant virus (HIV-1M184V) in human PBM cells, expressed as EC50. In kind it is functional, cell-based. In outline:
as §1

The nature of series [6]: Half life determined at pH 2 buffer solution. In kind it is ADME. The method, boiled down:
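Nucleosides were held in pH 2 buffer and followed by TLC every 10 min for the first 3 h, then up to 6 h, to estimate half-life.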

As for `OC[C@@H]1O[C@H](n2cnc3c(O)ncnc32)CC1(F)F`, the IC50 (with Vero; in series [1]; with CCRF-CEM) was over 100 µM throughout.

In the case of `Nc1ncnc2c1ncn2[C@H]1C=C(F)[C@H](CO)O1`, the IC50 (with Vero; in series [1]; in the series on CCRF-CEM) was over 100 µM throughout.

Consider `Nc1ccn([C@H]2CC(F)(F)[C@H](CO)O2)c(=O)n1`, for which the IC50 (in the series on Vero; in series [1]; in the series with CCRF-CEM) was over 100 µM in each case.

`Nc1nc(O)c2ncn([C@@H]3C=C(F)[C@H](CO)O3)c2n1`: the IC50 in the series with Vero amounted to 36.5 µM; in series [1] it was 17.4 µM; in the series with CCRF-CEM, 58.4 µM.

Consider `Nc1nc(O)c2ncn([C@H]3C=C(F)[C@H](CO)O3)c2n1`, for which the IC50 (with Vero; in series [1]; in the series with CCRF-CEM) was over 100 µM each time.

Regarding `Nc1nc(=O)n([C@@H]2CC(F)(F)[C@H](CO)O2)cc1F`, the IC50 (in the series on Vero; in series [1]; with CCRF-CEM) was over 100 µM in each case.

With `O=c1nc(O)ccn1[C@H]1CC(F)(F)[C@H](CO)O1`, the half-maximal inhibitory concentration (IC50) (in the series with Vero; in series [1]; in the series with CCRF-CEM) was over 100 µM each time.

Turning to `Nc1ncnc2c1ncn2[C@@H]1CC(F)(F)[C@H](CO)O1`, the IC50 (with Vero; in series [1]; with CCRF-CEM) was over 100 µM each time.

Consider `Nc1ncnc2c1ncn2[C@H]1CC(F)(F)[C@H](CO)O1`, for which the half-inhibitory concentration (IC50) (in the series with Vero; in series [1]; in the series with CCRF-CEM) was over 100 µM throughout.

The compound `Nc1nc(=O)n([C@@H]2C=C(F)[C@H](CO)O2)cc1F` showed a 90% effect concentration (EC90) in series [2] of 67.4 µM. In addition, the EC50 was 9 nM in series [3] and 10900 nM in series [5]. For the same compound, the IC50 (in the series on Vero; in series [1]; with CCRF-CEM) was over 100 µM throughout. In addition, in series [4], the FI stood at 1210.

With `Cc1cn([C@@H]2CC(F)(F)[C@H](CO)O2)c(=O)nc1O`, the IC50 (in the series on Vero; in series [1]; with CCRF-CEM) was over 100 µM in each case.

On to `Nc1nc(O)c2ncn([C@@H]3CC(F)(F)[C@H](CO)O3)c2n1`, for which the IC50 (in the series with Vero; in series [1]; in the series with CCRF-CEM) was over 100 µM throughout.

Compound `Nc1ccn([C@@H]2C=C(F)[C@H](CO)O2)c(=O)n1` displayed an EC90 in series [2] of 15.7 µM. Further, the EC50 worked out at 23 nM in series [3] and 2400 nM in series [5]. This compound had a half-life in series [6] of 2880 min. Also, the IC50 is over 100 µM in the series on Vero, 86.9 µM in series [1] and over 100 µM in the series with CCRF-CEM. The FI in series [4] is 104.

In the case of `O=c1nc(O)ccn1[C@@H]1CC(F)(F)[C@H](CO)O1`, the IC50 (in the series on Vero; in series [1]; in the series on CCRF-CEM) was over 100 µM each time.

On to `O=c1nc(O)ccn1[C@@H]1C=C(F)[C@H](CO)O1`, for which the half-inhibitory concentration (IC50) with Vero was over 100 µM; in series [1], over 100 µM; with CCRF-CEM it was 30.1 µM.

In turn, `Nc1ccn([C@@H]2CC[C@H](CO)O2)c(=O)n1` gave a concentration for an effect of 90% (EC90) in series [2] of 28.2 µM. The 50% effective concentration (EC50) in series [3] worked out at 170 nM; in series [5] it was 2900 nM. Also, in series [6], the half-life was 60 min. In series [4], the FI stood at 17.

For the compound `OC[C@@H]1O[C@@H](n2cnc3c(O)ncnc32)CC1(F)F`, the IC50 (in the series on Vero; in series [1]; in the series on CCRF-CEM) was over 100 µM in each case.

For `Nc1ccn([C@@H]2CC(F)(F)[C@H](CO)O2)c(=O)n1`, the half-inhibitory concentration (IC50) (in the series with Vero; in series [1]; with CCRF-CEM) was over 100 µM each time.

Regarding `Cc1cn([C@H]2CC(F)(F)[C@H](CO)O2)c(=O)[nH]c1=O`, the IC50 (with Vero; in series [1]; with CCRF-CEM) was over 100 µM each time.

`Nc1nc(=O)n([C@H]2CC(F)(F)[C@H](CO)O2)cc1F`: the IC50 (in the series on Vero; in series [1]; in the series on CCRF-CEM) was over 100 µM each time.

With `Nc1nc(O)c2ncn([C@H]3CC(F)(F)[C@H](CO)O3)c2n1`, the IC50 (with Vero; in series [1]; with CCRF-CEM) was over 100 µM each time.

Regarding `Nc1nc(=O)n([C@H]2C=C(F)[C@H](CO)O2)cc1F`, the IC50 (in the series with Vero; in series [1]; in the series with CCRF-CEM) was over 100 µM in each case.

Consider `OC[C@H]1O[C@@H](n2cnc3c(O)ncnc32)C=C1F`, for which the concentration for half-maximal inhibition (IC50) (in the series on Vero; in series [1]; with CCRF-CEM) was over 100 µM in each case.

Turning to `Nc1ccn([C@@H]2CS[C@H](CO)O2)c(=O)n1` [LAMIVUDINE], in series [2], the EC90 was over 100 µM. Further, the EC50 is 35 nM in series [3] and over 100000 nM in series [5]. Besides, the FI in series [4] is over 2860.

Take `Cc1cn([C@H]2C[C@H](N=[N+]=[N-])[C@@H](CO)O2)c(=O)[nH]c1=O` [ZIDOVUDINE]: the EC90 in series [2] worked out at 0.025 µM. Moreover, the EC50 in series [3] was 10 nM; in series [5], 3 nM. Also, in series [4], the FI was determined as 0.3.

Consider `Nc1ccn([C@H]2C=C(F)[C@H](CO)O2)c(=O)n1`, for which the IC50 (with Vero; in series [1]; in the series on CCRF-CEM) was over 100 µM throughout.

`Cc1cn([C@H]2C=C(F)[C@H](CO)O2)c(=O)nc1O`: the IC50 (in the series with Vero; in series [1]; in the series with CCRF-CEM) was over 100 µM in each case.

As to `Nc1ncnc2c1ncn2[C@@H]1C=C(F)[C@H](CO)O1`, the half-inhibitory concentration (IC50) (in the series on Vero; in series [1]; in the series on CCRF-CEM) was over 100 µM throughout.

Turning to `O=c1ccn([C@H]2C=C(F)[C@H](CO)O2)c(=O)[nH]1`, the IC50 (in the series on Vero; in series [1]; in the series with CCRF-CEM) was over 100 µM throughout.

As for `Cc1cn([C@@H]2C=C(F)[C@H](CO)O2)c(=O)nc1O`, the IC50 (with Vero; in series [1]; in the series on CCRF-CEM) was over 100 µM in each case.

In general, IC50 refers to the concentration that gives 50% inhibition. Broadly, the EC90 is the concentration at which the effect reaches the 90% level. Usually EC50 stands for the concentration needed to bring the measured effect to its halfway point. A word on the half-life: it is the time in which the quantity being followed falls by half.
